Test results taken from ChEMBL document CHEMBL4732262, “Identification of two novel thiophene analogues as inducers of autophagy mediated cell death in breast cancer cells” (Bioorg Med Chem, 2021).
Calls of active or inactive are those of the source. The rule behind the calls is not given here.

Experiments:
MCF7 [1] = assay: Induction of autophagy in human MCF7 cells assessed as increase in UVRAG mRNA expression at 2.5 uM after 24 hrs by RT-PCR analysis; assay type: functional, cell-based
Outline: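 Total RNA was taken with TRIzol from MCF7 cells treated 24 h with 2.5 µM compound or DMSO, then reverse transcribed. SYBR Green qPCR ran 40 cycles of 95 °C 15 s / 60 °C 1 min. Relative expression was calculated by 2^-ΔΔCt against DMSO-treated cells, normalized to housekeeping genes (GAPDH, B2M and others). Samples run in duplicate, two independent experiments, values averaged.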

MCF7 [2] = assay: Cytotoxicity against human MCF7 cells assessed as reduction in cell viability after 24 hrs by MTT assay; assay type: functional, cell-based; details: MCF7, 24 h
Outline: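 Cells seeded ~5 × 10^3 per well in 96-well plates, exposed to 0–40 µM for 24 h. MTT added at 0.5 mg/ml for 3 h, formazan dissolved in DMSO, absorbance read at 540 nm. IC50 taken from plotted curves. Duplicate wells, two independent repeats. MCF7 grown in DMEM, MDA-MB-231 in RPMI, both with 10% FBS at 37 °C and 5% CO2.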

MCF7 [3] = assay: Induction of apoptosis in human MCF7 cells assessed as change in Bax protein expression at 2.5 uM after 24 hrs by Western blot analysis; assay type: functional, cell-based
Outline: (§1)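 MCF7 or MDA-MB-231 cells given 2.5 µM or DMSO for 24 h, then lysed in RIPA buffer. Immunoblots probed overnight at 4 °C, followed by infrared-labelled secondary antibody for 1 h at 37 °C. Bands imaged and quantified densitometrically, with GAPDH as loading control. Representative of two independent experiments.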

MCF7 [4] = assay: Induction of autophagy in human MCF7 cells assessed as increase in LC3-2 conversion level at 2.5 uM after 24 hrs in presence of chloroquine by Western blot analysis; assay type: functional, cell-based
Outline: (§2)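 MCF7 cells given 2.5 µM alone or combined with 50 µM chloroquine for 24 h. Western blot for cleaved PARP, p62 and LC3, with GAPDH as loading control. LC3-II/I ratio by densitometry. At least two independent experiments.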

MCF7 [5] = assay: Induction of autophagy in human MCF7 cells assessed as increase in BAD mRNA expression at 2.5 uM after 24 hrs by RT-PCR analysis; assay type: functional, cell-based
Outline: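 MCF7 cells given 2.5 µM or DMSO for 24 h. Total RNA extracted with TRIzol and reverse-transcribed, then SYBR Green qPCR across 34 autophagy-regulatory genes (95 °C 10 min; 40 cycles of 95 °C 15 s and 60 °C 1 min). Relative expression by 2^-ΔΔCt against housekeeping genes and DMSO control, shown as log2. Two independent experiments.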

MCF7 [6] = assay: Induction of apoptosis in human MCF7 cells assessed as change in Bcl-xL protein expression at 2.5 uM after 24 hrs by Western blot analysis; assay type: functional, cell-based; outline: as §1
MCF7 [7] = assay: Induction of apoptosis in human MCF7 cells assessed as increase in cleaved-PARP protein expression at 2.5 uM after 24 hrs in presence of chloroquine by Western blot analysis; assay type: functional, cell-based; outline: as §2
MCF7 [8] = assay: Induction of apoptosis in human MCF7 cells assessed as change in Bcl-2 protein expression at 2.5 uM after 24 hrs by Western blot analysis; assay type: functional, cell-based; outline: as §1
MCF7 [9] = assay: Induction of autophagy in human MCF7 cells assessed as increase in PPP1R15A mRNA expression at 2.5 uM after 24 hrs by PCR microarray analysis; assay type: functional, cell-based
Outline: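 MCF7 cells (~10 × 10^6) were treated with 2.5 µM compound or DMSO for 24 h. Total RNA was converted to cDNA and run on an Unfolded Protein Response RT2 Profiler PCR array. Log2 fold change was computed by 2^-ΔΔCt against control cells, normalized to the mean of ACTB, B2M, GAPDH, HPRT1 and RPLPO.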

MCF7 [10] = assay: Induction of autophagy in human MCF7 cells assessed as increase in CHOP protein expression at 2.5 uM after 24 hrs by Western blot analysis; assay type: functional, cell-based; outline: as §1
MDA-MB-231 [11] = assay: Induction of apoptosis in human MDA-MB-231 cells assessed as increase in cleaved PARP level at 2.5 uM after r24 hrs by Western blot analysis; assay type: functional, cell-based; details: time 24.0 hrs; outline: as §1
MDA-MB-231 [12] = assay: Induction of apoptosis in human MDA-MB-231 cells assessed as morphological changes at 2.5 uM after up to 24 hrs by phase contrast microscopic method; assay type: functional, cell-based; details: time hrs <=24
Outline: (§3)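 ~5 × 10^4 cells in 6-well plates, either DMSO control or 2.5 µM. Morphology imaged at 0, 6, 12 and 24 h.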

MCF7 [13] = assay: Induction of autophagy in human MCF7 cells assessed as LC3-2 to LC3-1 protein ratio at 5 uM after 24 hrs by Western blot analysis (reference value: 0.22 to 0.8); assay type: functional
MCF7 [14] = assay: Induction of apoptosis in human MCF7cells assessed as reduction in number of cells at 2.5 uM by phase contrast microscopic method; assay type: functional, cell-based; details: time 6-24 hrs, TDE = time-dependent effect; outline: as §3
MDA-MB-231 [15] = assay: Cytotoxicity against human MDA-MB-231 cells assessed as reduction in cell viability at 25 to 100 uM after 24 hrs in presence of chloroquine by MTT assay; assay type: functional, cell-based; details: dose 25-100 µM
Outline: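 ~0.5 × 10^5 cells per well in six-well plates given 2.5 µM test agent together with chloroquine at 25, 50 or 100 µM, 24 h at 37 °C in humidified CO2. Viability read by MTT. Duplicate assays from two independent experiments, shown with SD.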

MDA-MB-231 [16] = assay: Induction of apoptosis in human MDA-MB-231 cells assessed as early apoptotic cells at 2.5 uM after 24 hrs by annexin V-FITC/Propidium iodide staining based flow cytometric analysis (reference value: 1.54%); assay type: functional
MCF7 [17] = assay: Induction of autophagy in human MCF7 cells assessed as increase in p62 degradation level after 24 hrs by Western blot analysis; assay type: functional, cell-based; details: dose 1.25-5 µM
Outline: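 Dose series in MCF7 cells (~5 × 10^6): 0, 1.25, 2.5 and 5 µM compound for 24 h, DMSO control. Lysates immunoblotted for p62 and LC3, GAPDH loading control, with infrared densitometry. At least two independent experiments.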

MCF7 [18] = assay: Induction of autophagy in human MCF7 cells expressing GFP tagged LC3-2 assessed as increase in […] puncta formation at 2.5 uM after 24 hrs by confocal microscopic analysis; assay type: functional, cell-based
Outline: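 MCF7 cells (~1 × 10^6) at 70% confluency on glass-bottom dishes were transiently transfected with GFP-LC3 (Lipofectamine 3000). 24 h later they received 2.5 µM compound or DMSO for another 24 h. Nuclei were stained with Hoechst 33342 and lysosomes with LysoTracker Red DND-99, then imaged by live-cell confocal microscopy. LC3 puncta were counted in at least 10 cells from 3 fields. Two independent experiments.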

MCF7 (Homo sapiens) = assay: Induction of apoptosis in human MCF7 cells assessed as increase in cell death at 2.5 uM after 24 hrs by EtBr/AO staining based fluorescence microscopic method
MCF7 [19] = assay: Induction of apoptosis in human MCF7 cells assessed as increase in cleaved PARP level at 2.5 uM after r24 hrs by Western blot analysis; assay type: functional, cell-based; details: time 24.0 hrs; outline: as §1
MCF7 [20] = assay: Induction of autophagy in human MCF7 cells assessed as LC3-2 to LC3-1 protein ratio at 1.25 uM after 24 hrs by Western blot analysis (reference value: 0.22 to 0.8); assay type: functional

SMILES	Activity (MCF7 [1])	IC50 (MCF7 [2]) [nM]	Activity (MCF7 [3])	Activity (MCF7 [4])	Activity (MCF7 [5])	Activity (MCF7 [6])	Activity (MCF7 [7])	Activity (MCF7 [8])	Activity (MCF7 [9])	Activity (MCF7 [10])	Activity (MDA-MB-231 [11])	Activity (MDA-MB-231 [12])	Ratio (MCF7 [13])	Activity (MCF7 [14])	Activity (MDA-MB-231 [15])	Activity (MDA-MB-231 [16]) [%]	Activity (MCF7 [17])	Activity (MCF7 [18])	Activity (MCF7 (Homo sapiens))	Activity (MCF7 [19])	other results
O=C1C(=O)c2sccc2-c2ccccc21	Active	1860	inactive	inactive	Active	inactive	inactive	inactive	Active	Active	Active	Active	11.4	Tde	inactive	24.7	Dose-dependent effect	Active	Active	Active	Ratio (MCF7 [20]): 0.53
O=C1C(=O)c2ccsc2-c2ccccc21	Active	1940	inactive	inactive	Active	inactive	inactive	inactive	Active	Active	Active	Active	34.1	Tde	inactive	11.9	Dose-dependent effect	Active	Active	Active	Ratio (MCF7 [20]): 10.2
